Compound activity deposited in PubChem by Johns Hopkins Ion Channel Center.
TRPC6 activator: activators of mouse TRPC6 channel; Q61143; HEK293-TRPC6 membrane potential dye fluorescence; stronger effect = higher value; B-score at 10 µM; 310,000 tested, 0.13% active; AID 2550;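 active = B-score of the integrated fluorescence ratio above library mean plus 3 SD, and starting fluorescence ratio within library mean plus 5 SD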;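 also: higher score means more depolarization so channel activation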
Target sequence (Q61143 whole entry, looked up): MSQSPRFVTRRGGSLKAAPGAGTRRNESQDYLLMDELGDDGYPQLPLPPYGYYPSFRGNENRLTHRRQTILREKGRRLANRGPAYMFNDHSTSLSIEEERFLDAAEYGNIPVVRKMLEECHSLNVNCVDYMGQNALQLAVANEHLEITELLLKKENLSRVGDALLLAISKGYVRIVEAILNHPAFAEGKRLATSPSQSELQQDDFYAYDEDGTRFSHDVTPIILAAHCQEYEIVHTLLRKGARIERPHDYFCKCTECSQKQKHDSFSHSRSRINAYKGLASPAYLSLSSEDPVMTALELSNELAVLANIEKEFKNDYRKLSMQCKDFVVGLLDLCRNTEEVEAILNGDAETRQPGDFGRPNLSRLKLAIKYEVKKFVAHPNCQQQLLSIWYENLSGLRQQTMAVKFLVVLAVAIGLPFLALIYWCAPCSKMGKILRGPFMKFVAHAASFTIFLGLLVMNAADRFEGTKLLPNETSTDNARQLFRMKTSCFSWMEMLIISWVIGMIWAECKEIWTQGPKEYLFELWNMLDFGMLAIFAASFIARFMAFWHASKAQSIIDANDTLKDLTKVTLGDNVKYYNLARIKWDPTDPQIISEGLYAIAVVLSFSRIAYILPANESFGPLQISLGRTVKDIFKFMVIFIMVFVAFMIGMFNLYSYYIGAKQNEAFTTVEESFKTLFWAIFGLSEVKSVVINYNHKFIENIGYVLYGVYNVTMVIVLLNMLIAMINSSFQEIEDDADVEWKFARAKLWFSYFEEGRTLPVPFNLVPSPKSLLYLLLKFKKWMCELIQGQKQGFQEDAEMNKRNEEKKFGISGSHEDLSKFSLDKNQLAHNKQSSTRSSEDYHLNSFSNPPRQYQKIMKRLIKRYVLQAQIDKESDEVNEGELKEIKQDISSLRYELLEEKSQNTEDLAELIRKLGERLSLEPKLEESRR
TRPC4 block: inhibitors of mouse TRPC4 channel | Q9QUQ5 | HEK293 TRPC4beta/mu-opioid, DAMGO-evoked Fluo4 calcium flux; stronger effect = lower value | B-score at 10 µM | 300,000 tested, 0.39% active | AID 2247;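 active = B-score over 3 SD under the library average, no early fluorescence shift, positive overall ratio signal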
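System: stable TRPC4beta/mu-opioid receptor HEK293 cells; Dosing: single-point compound dosing; Measured by: Fluo4 Ca2+ flux fluorescence; Read-out basis: per-well B score of integrated baseline-normalized Fluo4 ratio.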
TRPC4 PAM: allosteric potentiators of mouse TRPC4 channel. HEK293 TRPC4beta/mu-opioid, DAMGO EC20, Fluo-4 Ca2+ flux; stronger effect = higher value. B-score at 10 µM. 310,000 tested, 0.42% active. AID 2227;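 active = B-score of calcium response area above 5 SD of library B-scores, with initial fluorescence ratio within 5 SD of library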
Kir21 inh: blocks the mouse Kir2.1 inward-rectifier potassium channel; 310,000 tested, 0.85% active; HEK293-Kir2.1, FluxOR thallium flux fluorescence; stronger effect = lower value; B-score at 10 µM;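 active = fluorescence ratio B-score at or below minus 3 SD of library scores, with starting-brightness B-score within 2 SD, cut at about -4.2 in these data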;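 also: channel flux triggered by added potassium and thallium sulfate stimulus; B-score of peak minus minimum fluorescence over baseline after thallium stimulus; more negative B-score means stronger Kir2.1 block with less thallium influx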
TRPC6 inh: blocks the mouse TRPC6 cation channel. Q61143. 310,000 tested, 1.1% active. HEK293-TRPC6, membrane potential dye, ACh-evoked depolarization; stronger effect = lower value. B-score at 10 µM;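 active = B-score under library mean minus 3 SD, initial fluorescence not abnormally high, positive integrated signal ratio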;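 also: B-score derived from integrated fluorescence ratio over the kinetic read; more negative B-score means stronger inhibition of depolarization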
TRPC4 agonist: opens the mouse TRPC4 cation channel; Q9QUQ5; 310,000 tested, 0.49% active; HEK293 TRPC4beta/mu-opioid, Fluo4 calcium fluorescence; stronger effect = higher value; B-score at 10 µM;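 active = B-score above 5 SD of library B-scores, and initial fluorescence ratio not above library mean plus 5 SD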;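 also: positive B-score marks a calcium rise read as TRPC4 activation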
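Technique: kinetic Fluo4 calcium fluorescence; Test system: TRPC4beta and mu-opioid receptor HEK293 stable cells; Measure: B-scored integrated calcium fluorescence ratio; Benchmarks: low control buffer alone, high control maximal DAMGO; Schedule: 45 min room-temperature Fluo4 loading, 110 s read.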
TRPC4 sel inh 2: second check of whether TRPC6 inhibitors also affect mouse TRPC4; shares compounds with TRPC6 inh; HEK293 TRPC4/MOR, membrane potential dye fluorescence; channel activated by saturating DAMGO dose; inhibition, % at 10 µM; 920 tested, 42% active; AID 2776;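 active = compounds whose fluorescence signal differed from control wells by over 3 SD, either direction, in both duplicate plates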
TRPC4 spec: tests whether TRPC6 inhibitors also affect mouse TRPC4 | 920 tested, 61% active | shares compounds with TRPC6 inh | activity change, negative = inhibition, % at 10 µM | HEK293 TRPC4/mu-opioid, membrane potential fluorescence | AID 2777;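 active = rise or fall in signal beyond 3 SD of buffer-only wells in both replicate plates, either sign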;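 also: integrated kinetic ratio of fluorescence range over baseline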
HEK293 MPD ctr 2-1: second check of TRPC6 inhibitor effects in parental HEK293 cells; AID 2779; parental HEK293 membrane potential dye fluorescence; maximal acetylcholine challenge after compound addition; shares compounds with TRPC6 inh; signal change vs control, % at 10 µM; 920 tested, 31% active;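 active = membrane potential signal moving either way by over 3 SD of the maximum-effect control, in both duplicate plates, meaning non-specific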
HEK293 MPD ctr-1: parental HEK293 nonspecific activity of TRPC6 inhibitors | shares compounds with TRPC6 inh | parental HEK293 membrane potential dye fluorescence | membrane potential signal change, % at 10 µM | 920 tested, 60% active | AID 2780;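 active = membrane potential signal shifting up or down by more than 3 SD of buffer-only wells, on both duplicate plates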
HEK293 MPD ctr-2: parental HEK293 nonspecific activity of TRPC6 modulators. shares compounds with TRPC6 inh. membrane potential dye fluorescence. membrane potential signal change, % at 10 µM. 2,400 tested, 51% active;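 active = membrane potential signal moves up or down beyond 5 SD from buffer-only wells, on both duplicate plates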
HEK293 MPD ctr 2-2: parental HEK293 nonspecific activity of TRPC6 modulators, second screen. shares compounds with TRPC6 inh. membrane potential dye fluorescence; after compound, maximal acetylcholine stimulation. inhibition, % at 10 µM. 2,400 tested, 14% active. AID 488926;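 active = membrane potential signal drops by more than 5 SD from the mean control signal, in both duplicate plates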
TRPC4 ctr mod: mouse TRPC4 off-target activity of TRPC6 modulators. shares compounds with TRPC6 inh. HEK293 TRPC4/mu-opioid, membrane potential fluorescence. percent change from control (negative = decrease, positive = increase), % at 10 µM. 2,400 tested, 69% active. AID 488927;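 active = membrane potential signal moved up or down beyond 5 SD of buffer control wells, in both duplicate plates, actives on both sides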
TRPC4/MOR inh 2: second check of whether TRPC6 modulators also affect mouse TRPC4 | shares compounds with TRPC6 inh | inhibition, % at 10 µM | 2,400 tested, 55% active | HEK293 TRPC4/mu-opioid, membrane potential dye fluorescence; stimulated with maximal-effect DAMGO;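 active = drop in membrane potential signal beyond 5 SD of the control wells in both duplicate plates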;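 also: TRPC4 counter screen for TRPC6 hits run under conditions tuned for TRPC6 not TRPC4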
TRPC6 block conf: mouse TRPC6 inhibitor confirmation; inhibition, % at 10 µM; HEK293-TRPC6, membrane potential dye, ACh-evoked depolarization; shares compounds with TRPC6 inh; 3,300 tested, 43% active;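 active = fluorescence ratio falls more than 5 SD below the full-stimulation control mean, in both duplicate runs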;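 also: integrated fluorescence ratio of peak minus minimum over baseline after agonist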
TRPC6 act conf: confirmation of mouse TRPC6 activators; shares compounds with TRPC6 inh; HEK293-TRPC6 membrane potential dye fluorescence, FDSS; activation, % at 10 µM; 2,800 tested, 11% active;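 active = ratio signal rise beyond 5 SD above unstimulated control wells' mean, seen in both duplicate runs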
Large screens that a line does not name were inactive (follow-up assays come after a bar, where shown). Compounds with a hit are over-represented: about 2.9% of the library has one in this group of screens.

Cc1ccc(Cl)cc1N1CCN(CC(=O)Nc2ccc(CN3CCCCC3)cc2)CC1	TRPC6 inh -5.54 | HEK293 MPD ctr-2 151.5% | HEK293 MPD ctr 2-2 inactive | TRPC4 ctr mod 19.0% | TRPC4/MOR inh 2 75.5% | TRPC6 block conf 43.5%
NCCN1C(=O)S/C(=C\c2ccc3c(c2)OCO3)C1=O	TRPC6 inh -5.4 | HEK293 MPD ctr-2 inactive | HEK293 MPD ctr 2-2 inactive | TRPC4 ctr mod -9.5% | TRPC4/MOR inh 2 42% | TRPC6 block conf 36% | TRPC6 act conf inactive
Cc1ccccc1CSc1nnc(-c2cccs2)n1Cc1ccco1	none
Clc1ccc(C2Nc3cccc4cccc(c34)N2)cc1	none
Cc1nnc(SC(C)C(=O)NC2CCCCC2C)s1 (stereo not drawn)	none
COCCCn1c(=N)c(C(=O)NCc2ccc3c(c2)OCO3)cc2c(=O)n3ccccc3nc21	TRPC6 inh -10.2 | TRPC4 sel inh 2 63.5% | TRPC4 spec -12.2% | HEK293 MPD ctr 2-1 30.5% | HEK293 MPD ctr-1 inactive | TRPC6 block conf inactive | TRPC6 act conf inactive
CC1(C)CN(c2ccc(F)cc2)C1=O	none
O=C(Nc1ccc(C2=NCCN2)cc1)c1ccc(C(=O)Nc2ccc(C3=NCCN3)cc2)c([N+](=O)[O-])c1	TRPC6 activator 15.3 | HEK293 MPD ctr-2 440.5% | HEK293 MPD ctr 2-2 inactive | TRPC4 ctr mod 70.0% | TRPC4/MOR inh 2 inactive | TRPC6 block conf inactive | TRPC6 act conf 193.0%
O=C(COc1ccc(Cl)cc1Cl)Nc1ccc(CN2CCOCC2)cc1	none
Cc1cc(NCCCN(C)C)n2c(nc3ccccc32)c1C#N	none
CC(Nc1cc(N2CCNCC2)ccc1[N+](=O)[O-])c1ccccc1 (stereo not drawn)	Kir21 inh -7.46, TRPC6 inh -7.09, TRPC4 agonist 75 | TRPC4 sel inh 2 71.5% | TRPC4 spec inactive | HEK293 MPD ctr 2-1 inactive | HEK293 MPD ctr-1 -182.5% | TRPC6 block conf inactive | TRPC6 act conf inactive
Cc1ccc(NC(=O)c2cc([N+](=O)[O-])ccc2NCc2cccnc2)cc1	TRPC6 inh -6.73 | TRPC4 sel inh 2 inactive | TRPC4 spec inactive | HEK293 MPD ctr 2-1 inactive | HEK293 MPD ctr-1 -145.0% | TRPC6 block conf inactive | TRPC6 act conf inactive
COc1ccc(Nc2cc(C)nc3c(C)cccc23)cc1OC	TRPC6 inh -5.05 | HEK293 MPD ctr-2 -145.0% | HEK293 MPD ctr 2-2 inactive | TRPC4 ctr mod -30.5% | TRPC4/MOR inh 2 55.0% | TRPC6 block conf 44.0% | TRPC6 act conf inactive
NCC(c1ccccc1)(c1ccccc1)c1ccccc1	TRPC4 block -8, Kir21 inh -4.77, TRPC6 inh -6.56, TRPC4 agonist 117 | HEK293 MPD ctr-2 inactive | HEK293 MPD ctr 2-2 inactive | TRPC4 ctr mod 17.5% | TRPC4/MOR inh 2 74.0% | TRPC6 block conf 41.5% | TRPC6 act conf inactive
O=[N+]([O-])c1cccc(C(=Nc2cccc(Cl)c2)NO)c1	TRPC6 inh -8.79 | TRPC4 sel inh 2 inactive | TRPC4 spec inactive | HEK293 MPD ctr 2-1 inactive | HEK293 MPD ctr-1 inactive | TRPC6 block conf inactive | TRPC6 act conf inactive
O=C1c2cccc3c(N4CCCCC4)ccc(c23)C(=O)N1CCO	TRPC6 activator 12 | HEK293 MPD ctr-2 937% | HEK293 MPD ctr 2-2 144% | TRPC4 ctr mod 218% | TRPC4/MOR inh 2 122% | TRPC6 block conf inactive | TRPC6 act conf 180%
CCN1CCN(c2c(Cl)cccc2NC(=O)c2ccc3nsnc3c2)CC1	TRPC4 PAM 19, TRPC6 inh -9.64, TRPC4 agonist 63 | HEK293 MPD ctr-2 -206.0% | HEK293 MPD ctr 2-2 inactive | TRPC4 ctr mod -35.5% | TRPC4/MOR inh 2 64.5% | TRPC6 block conf 47.5% | TRPC6 act conf inactive
O=C(CN1C(=O)c2ccccc2C1=O)Nc1cccc(Cl)c1	none
COc1cc2cc(CN(CCc3cccc(C)c3)C(=S)NCCCN3CCOCC3)c(=O)[nH]c2cc1OC	none
CCCCNC(=O)N1CCc2[nH]c3ccccc3c2C1	TRPC6 inh -6.13 | HEK293 MPD ctr-2 inactive | HEK293 MPD ctr 2-2 inactive | TRPC4 ctr mod inactive | TRPC4/MOR inh 2 inactive | TRPC6 block conf 72.0%
CCCC(CCC)C(=O)OC1C[C@H]2CC[C@@H](C1)[N+]2(C)C (stereo partly drawn)	TRPC6 inh -8.7 | TRPC4 sel inh 2 inactive | TRPC4 spec inactive | HEK293 MPD ctr 2-1 -30% | HEK293 MPD ctr-1 inactive | TRPC6 block conf 94% | TRPC6 act conf inactive
CCN1CCN(c2cc(C)c3cc(NC(=O)c4cccc(OC)c4)ccc3n2)CC1	none
CC[N+]1(CC(O)COC2CC(C)CC(C)(C)C2)CCOCC1 (stereo not drawn)	none
CCOC(=O)C1(CCc2ccccc2)CCN(C(=O)c2cc(C)nc(C)n2)CC1	none
CCN(CC)CCNc1ccnc2cc(Cl)ccc12	TRPC6 inh -11.8 | HEK293 MPD ctr-2 -333.0% | HEK293 MPD ctr 2-2 70.5% | TRPC4 ctr mod -50.0% | TRPC4/MOR inh 2 71.0% | TRPC6 block conf 73.0% | TRPC6 act conf inactive
CN(CCNC(=O)c1cc2c(=O)n(C)c3ccccc3c2n1C)Cc1ccccc1	TRPC6 inh -5.2 | HEK293 MPD ctr-2 inactive | HEK293 MPD ctr 2-2 inactive | TRPC4 ctr mod inactive | TRPC4/MOR inh 2 56% | TRPC6 block conf inactive | TRPC6 act conf inactive
